# Published values gathered from unrelated publications.
# Lines come from different studies, so protocols differ.
# Cell line: RPMI-8226
# Read-out: cell growth or viability
Structure (SMILES),assay,conditions,quantity,value
COc1ccc(C(=O)/C=C/c2ccc(Cl)c(Cl)c2)cc1S(N)(=O)=O,SRB,10 µM,inhibition,107%
COc1cccc(Oc2ccccc2NC(=O)CNC(=O)c2cccc3ccccc23)c1,SRB,48 h,GI50,955 nM
Cc1cc(C)n(C(=S)[S][Au][PH](CCCCCC[PH]([Au][S]C(=S)n2nc(C)cc2C)(c2ccccc2)c2ccccc2)(c2ccccc2)c2ccccc2)n1,,,GI50,140 nM
CC(C)C[C@H](NC(=O)[C@H](Cc1ccccc1)NC(=O)c1cnccn1)B(O)O,ATP luminescence,,IC50,3.5 nM
COc1ccc(C(=O)Nc2cccc(-c3nc(NC(P(=O)(O)O)P(=O)(O)O)c4ccsc4n3)c2)cc1F,MTS,72 h,EC50,460 nM
COc1cc(Nc2nccc(-c3cnn4nc(OC)ccc34)n2)cc(C(F)(F)F)c1,ATP luminescence,,IC50,220 nM
COc1ccc(C(=O)/C=C/c2c(F)cccc2Cl)cc1S(N)(=O)=O,SRB,10 µM,inhibition,110%
CC(C)C[C@H](NC(=O)[C@H](Cc1ccccc1)NC(=O)c1cnccn1)B(O)O,ATP luminescence,,EC50,3.9 nM
N[C@@H]1CCCN(c2c(/C=C3\SC(=O)NC3=O)cccc2-c2ccccc2)C1,thymidine uptake,,GI50,2630 nM
CCC[C@H](Nc1nc(-c2ccc(NC(=O)NCC)c(OC)c2)ncc1C)c1cccnc1,fluorescence,72 h,IC50,18.3 nM
C=CC(=O)N1CCC[C@@H](n2nc(-c3ccc(Oc4ccccc4)cc3)c3c(N)ncnc32)C1,,48 h,GI50,> 10000 nM
CC[C@]1(O)C[C@H]2CN(CCc3c([nH]c4ccccc34)[C@@](C(=O)OC)(c3cc4c(cc3OC)N(C=O)[C@H]3[C@@](O)(C(=O)OC)[C@H](OC(C)=O)[C@]5(CC)C=CCN6CC[C@]43[C@@H]65)C2)C1,fluorescence,72 h,IC50,17.9 nM
O=C(Nc1cccc(-c2nc(NC(P(=O)(O)O)P(=O)(O)O)c3ccsc3n2)c1)c1ccc(C(F)(F)F)cc1,MTS,72 h,EC50,710 nM
